The source made the active and inactive calls. No cut-off for these calls is given here.
Tests used:
[1] = target: T1, Toll-like receptor 7 (Homo sapiens) (UniProt Q9NYK1); experiment: Agonist activity at human TLR7 expressed in HEK293 cells co-expressing secreted alkaline phosphatase assessed as induction of NF-kappaB/AP-1 promoter activity by measuring increase in secreted alkaline phosphatase level by spectrophotometric method; type: cell-based
T1 sequence (whole entry): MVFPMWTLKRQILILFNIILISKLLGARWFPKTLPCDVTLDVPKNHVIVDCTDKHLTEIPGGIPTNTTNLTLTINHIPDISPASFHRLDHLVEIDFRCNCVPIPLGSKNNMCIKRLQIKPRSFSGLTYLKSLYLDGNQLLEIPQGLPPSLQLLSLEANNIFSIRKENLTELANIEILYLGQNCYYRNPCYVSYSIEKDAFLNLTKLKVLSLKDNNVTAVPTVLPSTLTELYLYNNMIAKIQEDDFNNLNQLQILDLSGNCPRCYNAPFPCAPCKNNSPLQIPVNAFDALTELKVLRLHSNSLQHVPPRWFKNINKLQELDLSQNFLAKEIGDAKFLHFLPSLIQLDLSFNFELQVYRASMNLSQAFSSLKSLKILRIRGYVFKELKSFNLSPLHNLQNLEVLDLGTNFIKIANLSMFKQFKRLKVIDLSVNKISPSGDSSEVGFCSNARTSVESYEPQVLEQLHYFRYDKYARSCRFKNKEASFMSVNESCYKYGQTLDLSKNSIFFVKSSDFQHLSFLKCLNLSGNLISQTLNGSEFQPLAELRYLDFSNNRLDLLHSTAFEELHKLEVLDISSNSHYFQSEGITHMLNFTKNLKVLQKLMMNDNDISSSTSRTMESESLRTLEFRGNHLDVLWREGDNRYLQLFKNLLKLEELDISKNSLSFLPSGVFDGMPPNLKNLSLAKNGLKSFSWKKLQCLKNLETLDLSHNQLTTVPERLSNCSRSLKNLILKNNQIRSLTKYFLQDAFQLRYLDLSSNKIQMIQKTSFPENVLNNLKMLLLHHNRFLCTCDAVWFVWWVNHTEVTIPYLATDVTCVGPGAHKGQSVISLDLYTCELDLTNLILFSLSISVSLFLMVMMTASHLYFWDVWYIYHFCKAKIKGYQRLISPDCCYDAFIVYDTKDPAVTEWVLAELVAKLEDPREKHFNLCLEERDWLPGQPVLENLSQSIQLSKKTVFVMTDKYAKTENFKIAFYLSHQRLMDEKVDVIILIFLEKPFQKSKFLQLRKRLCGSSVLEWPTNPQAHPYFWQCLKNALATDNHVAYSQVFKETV
Outline: (§1)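 HEK293 cells stably co-transfected with the relevant human TLR (2, 3, 4, 5, 7, 8 or 9) plus an NF-κB/AP-1-driven secreted alkaline phosphatase reporter, kept in selection medium. Cells at ~10⁵ cells/ml were exposed to graded concentrations of stimuli in 384-well format, liquid-handler assisted. Supernatant sAP was read at 620 nm with an alkaline phosphatase-specific chromogen.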

[2] = target: T2, Toll-like receptor 8 (Homo sapiens) (UniProt Q9NR97); experiment: Agonist activity at human TLR8 expressed in HEK293 cells co-expressing secreted alkaline phosphatase assessed as induction of NF-kappaB/AP-1 promoter activity by measuring increase in secreted alkaline phosphatase level by spectrophotometric method; type: cell-based; outline: as §1
T2 sequence (whole entry): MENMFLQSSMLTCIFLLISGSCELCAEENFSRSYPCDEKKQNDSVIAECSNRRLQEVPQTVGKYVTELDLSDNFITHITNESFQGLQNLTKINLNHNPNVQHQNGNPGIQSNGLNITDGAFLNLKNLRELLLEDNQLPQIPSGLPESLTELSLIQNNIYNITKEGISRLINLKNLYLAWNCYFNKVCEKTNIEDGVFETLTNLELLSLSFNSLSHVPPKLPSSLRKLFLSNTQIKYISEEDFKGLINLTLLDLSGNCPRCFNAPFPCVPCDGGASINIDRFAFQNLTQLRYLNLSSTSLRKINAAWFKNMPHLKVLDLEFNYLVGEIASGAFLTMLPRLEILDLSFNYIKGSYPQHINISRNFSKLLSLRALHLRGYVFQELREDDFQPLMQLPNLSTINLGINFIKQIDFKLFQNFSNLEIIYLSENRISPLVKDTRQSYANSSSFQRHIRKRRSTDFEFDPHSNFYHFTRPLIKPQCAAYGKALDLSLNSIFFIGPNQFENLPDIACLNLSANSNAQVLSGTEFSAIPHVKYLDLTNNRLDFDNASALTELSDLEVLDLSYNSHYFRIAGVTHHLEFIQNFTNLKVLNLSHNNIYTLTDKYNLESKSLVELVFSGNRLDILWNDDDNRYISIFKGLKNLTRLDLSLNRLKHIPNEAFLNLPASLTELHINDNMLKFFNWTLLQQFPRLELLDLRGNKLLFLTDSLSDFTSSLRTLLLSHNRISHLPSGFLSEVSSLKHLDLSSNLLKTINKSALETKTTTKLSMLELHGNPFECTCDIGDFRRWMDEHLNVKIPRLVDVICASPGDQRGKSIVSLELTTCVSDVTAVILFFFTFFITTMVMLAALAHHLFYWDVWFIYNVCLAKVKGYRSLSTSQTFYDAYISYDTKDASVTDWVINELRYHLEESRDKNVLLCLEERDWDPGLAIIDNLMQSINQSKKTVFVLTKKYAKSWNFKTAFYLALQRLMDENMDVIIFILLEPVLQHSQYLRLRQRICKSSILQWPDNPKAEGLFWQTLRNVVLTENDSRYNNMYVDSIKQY

[3] = target: T1, Toll-like receptor 7 (Homo sapiens); experiment: Inhibition of human TLR7 expressed in HEK293 cells co-expressing secreted alkaline phosphatase assessed as NF-kappaB/AP-1 promoter activity by measuring increase in secreted alkaline phosphatase level at higher concentration by spectrophotometric method; type: cell-based
[4] = target: T2, Toll-like receptor 8 (Homo sapiens); experiment: Inhibition of human TLR8 expressed in HEK293 cells co-expressing secreted alkaline phosphatase assessed as NF-kappaB/AP-1 promoter activity by measuring increase in secreted alkaline phosphatase level at higher concentration by spectrophotometric method; type: cell-based
HEK293 = experiment: Cytotoxicity against HEK293 cells expressing human TLR7 or TLR8 at 10^-4M; type: cell-based; conditions: hek293, 100 µM
[5] = target: T2, Toll-like receptor 8 (Homo sapiens); experiment: Agonist activity at TLR8 in human […] conventional dendritic cells assessed as upregulation of CD80 expression after 16 hrs by efluor 780 dye based flow cytometry
Outline: (§2)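 Human PBMCs were incubated with serial compound dilutions at 37 °C for 16 h, with DMSO controls. Cells were stained with eFluor780 viability dye, then lineage and DC antibodies plus CD80 PE, and fixed. 250,000 gated events were acquired. pDCs were gated as Live Lin⁻ CD123⁺ CD303⁺ CD304⁺ HLA-DR⁺. cDCs were gated as Lin⁻ CD1c⁺ CD141⁻ CD11c⁺ HLA-DR⁺ or Lin⁻ CD141⁺ CD1c⁻ HLA-DR⁺. Median fluorescence intensity was quantified.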

[6] = target: T2, Toll-like receptor 8 (Homo sapiens); experiment: Agonist activity at TLR8 in human CD141 positive conventional dendritic cells assessed as upregulation of CD80 expression after 16 hrs by efluor 780 dye based flow cytometry; outline: as §2
[7] = target: T1, Toll-like receptor 7 (Homo sapiens); experiment: Agonist activity at TLR7 in human plasmacytoid dendritic cells assessed as upregulation of CD80 expression after 16 hrs by efluor 780 dye based flow cytometry; outline: as §2
[8] = target: T1, Toll-like receptor 7 (Homo sapiens); experiment: Agonist activity at human TLR7 expressed in HEK293 cells co-expressing secreted alkaline phosphatase assessed as induction of NF-kappaB/AP-1 promoter activity by measuring increase in secreted alkaline phosphatase level at 100 uM by spectrophotometric method; type: cell-based
[9] = target: Toll-like receptor 2 (Homo sapiens) (UniProt O60603); experiment: Activity at human TLR2 expressed in HEK293 cells co-expressing secreted alkaline phosphatase assessed as induction of NF-kappaB/AP-1 promoter activity by measuring increase in secreted alkaline phosphatase level by spectrophotometric method; type: cell-based; outline: as §1
[10] = target: Toll-like receptor 3 (Homo sapiens) (UniProt O15455); experiment: Activity at human TLR3 expressed in HEK293 cells co-expressing secreted alkaline phosphatase assessed as induction of NF-kappaB/AP-1 promoter activity by measuring increase in secreted alkaline phosphatase level by spectrophotometric method; type: cell-based; outline: as §1
[11] = target: Toll-like receptor 4 (Homo sapiens) (UniProt O00206); experiment: Activity at human TLR4 expressed in HEK293 cells co-expressing secreted alkaline phosphatase assessed as induction of NF-kappaB/AP-1 promoter activity by measuring increase in secreted alkaline phosphatase level by spectrophotometric method; type: cell-based; outline: as §1
[12] = target: Toll-like receptor 5 (Homo sapiens) (UniProt O60602); experiment: Activity at human TLR5 expressed in HEK293 cells co-expressing secreted alkaline phosphatase assessed as induction of NF-kappaB/AP-1 promoter activity by measuring increase in secreted alkaline phosphatase level by spectrophotometric method; type: cell-based; outline: as §1
[13] = target: T3, Toll-like receptor 9 (Homo sapiens) (UniProt Q9NR96); experiment: Activity at human TLR9 expressed in HEK293 cells co-expressing secreted alkaline phosphatase assessed as induction of NF-kappaB/AP-1 promoter activity by measuring increase in secreted alkaline phosphatase level by spectrophotometric method; type: cell-based; outline: as §1
T3 sequence (whole entry): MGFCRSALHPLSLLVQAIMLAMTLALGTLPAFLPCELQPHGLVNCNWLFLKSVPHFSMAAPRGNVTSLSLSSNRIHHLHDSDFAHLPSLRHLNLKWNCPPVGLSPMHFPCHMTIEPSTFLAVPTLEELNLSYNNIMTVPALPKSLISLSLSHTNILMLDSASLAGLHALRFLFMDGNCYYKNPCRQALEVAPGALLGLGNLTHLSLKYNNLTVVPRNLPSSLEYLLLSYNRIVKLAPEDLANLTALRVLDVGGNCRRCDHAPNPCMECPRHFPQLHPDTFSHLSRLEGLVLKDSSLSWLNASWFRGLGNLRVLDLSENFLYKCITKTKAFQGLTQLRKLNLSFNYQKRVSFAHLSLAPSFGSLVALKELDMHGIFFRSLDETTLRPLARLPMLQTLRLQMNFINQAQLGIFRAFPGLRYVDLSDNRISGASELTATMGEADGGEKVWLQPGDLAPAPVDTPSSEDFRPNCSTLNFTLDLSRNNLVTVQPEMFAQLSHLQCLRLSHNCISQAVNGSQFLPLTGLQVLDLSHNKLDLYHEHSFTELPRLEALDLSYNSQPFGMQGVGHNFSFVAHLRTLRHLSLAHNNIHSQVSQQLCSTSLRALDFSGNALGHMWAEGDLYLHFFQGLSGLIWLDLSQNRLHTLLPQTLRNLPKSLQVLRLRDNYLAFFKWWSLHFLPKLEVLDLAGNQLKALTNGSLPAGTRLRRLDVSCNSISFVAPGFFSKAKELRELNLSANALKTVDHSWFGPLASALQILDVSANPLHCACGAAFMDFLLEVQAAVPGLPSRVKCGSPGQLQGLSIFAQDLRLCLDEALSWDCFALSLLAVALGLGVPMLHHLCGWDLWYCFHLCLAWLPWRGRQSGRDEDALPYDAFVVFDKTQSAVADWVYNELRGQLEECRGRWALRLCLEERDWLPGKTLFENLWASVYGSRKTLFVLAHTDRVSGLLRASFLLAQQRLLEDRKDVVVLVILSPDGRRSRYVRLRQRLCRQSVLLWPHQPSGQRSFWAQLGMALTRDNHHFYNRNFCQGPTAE

Toll-like receptor 2 (Homo sapiens), sequence (O60603 whole entry): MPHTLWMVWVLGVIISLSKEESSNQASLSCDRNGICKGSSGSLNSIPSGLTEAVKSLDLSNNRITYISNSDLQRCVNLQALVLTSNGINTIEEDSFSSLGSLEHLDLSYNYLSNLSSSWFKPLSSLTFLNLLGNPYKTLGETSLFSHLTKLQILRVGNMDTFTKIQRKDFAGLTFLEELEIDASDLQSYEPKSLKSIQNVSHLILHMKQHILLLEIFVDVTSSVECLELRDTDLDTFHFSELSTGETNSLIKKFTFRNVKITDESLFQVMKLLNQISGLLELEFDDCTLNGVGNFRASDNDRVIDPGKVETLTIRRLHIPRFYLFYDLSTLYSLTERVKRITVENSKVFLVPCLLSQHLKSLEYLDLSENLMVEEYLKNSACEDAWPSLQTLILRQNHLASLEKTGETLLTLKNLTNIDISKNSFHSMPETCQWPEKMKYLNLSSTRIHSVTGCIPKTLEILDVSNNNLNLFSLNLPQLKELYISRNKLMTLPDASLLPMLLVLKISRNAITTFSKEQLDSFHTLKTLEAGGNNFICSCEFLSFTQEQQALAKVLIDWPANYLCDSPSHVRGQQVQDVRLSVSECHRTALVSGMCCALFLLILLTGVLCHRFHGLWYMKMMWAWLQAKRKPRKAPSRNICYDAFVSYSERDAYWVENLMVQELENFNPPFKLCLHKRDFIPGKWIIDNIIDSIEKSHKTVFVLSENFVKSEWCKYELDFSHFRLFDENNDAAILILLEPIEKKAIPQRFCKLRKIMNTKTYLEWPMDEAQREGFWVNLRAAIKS
Toll-like receptor 4 (Homo sapiens), sequence (O00206 whole entry): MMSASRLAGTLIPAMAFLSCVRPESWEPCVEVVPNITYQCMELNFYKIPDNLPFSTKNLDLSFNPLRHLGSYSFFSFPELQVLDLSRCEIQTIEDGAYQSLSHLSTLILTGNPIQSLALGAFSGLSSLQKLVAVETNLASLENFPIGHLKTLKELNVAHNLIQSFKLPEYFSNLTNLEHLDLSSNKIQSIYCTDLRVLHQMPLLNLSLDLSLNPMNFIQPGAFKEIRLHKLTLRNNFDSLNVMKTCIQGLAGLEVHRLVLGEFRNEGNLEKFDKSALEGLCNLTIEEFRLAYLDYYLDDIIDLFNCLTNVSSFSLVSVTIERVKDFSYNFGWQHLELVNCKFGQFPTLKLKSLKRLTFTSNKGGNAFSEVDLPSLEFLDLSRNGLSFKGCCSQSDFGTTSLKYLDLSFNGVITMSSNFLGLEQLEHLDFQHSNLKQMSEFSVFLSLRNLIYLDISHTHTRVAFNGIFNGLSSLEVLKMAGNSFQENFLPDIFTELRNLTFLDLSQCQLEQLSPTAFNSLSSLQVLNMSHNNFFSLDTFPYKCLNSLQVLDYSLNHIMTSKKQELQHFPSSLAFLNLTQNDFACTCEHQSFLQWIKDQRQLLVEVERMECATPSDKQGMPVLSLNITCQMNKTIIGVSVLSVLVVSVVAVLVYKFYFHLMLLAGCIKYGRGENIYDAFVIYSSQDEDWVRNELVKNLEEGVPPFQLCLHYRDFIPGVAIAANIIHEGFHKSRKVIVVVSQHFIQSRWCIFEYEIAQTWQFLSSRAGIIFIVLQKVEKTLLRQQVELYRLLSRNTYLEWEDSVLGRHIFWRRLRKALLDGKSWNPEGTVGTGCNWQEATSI
Toll-like receptor 3 (Homo sapiens), sequence (O15455 whole entry): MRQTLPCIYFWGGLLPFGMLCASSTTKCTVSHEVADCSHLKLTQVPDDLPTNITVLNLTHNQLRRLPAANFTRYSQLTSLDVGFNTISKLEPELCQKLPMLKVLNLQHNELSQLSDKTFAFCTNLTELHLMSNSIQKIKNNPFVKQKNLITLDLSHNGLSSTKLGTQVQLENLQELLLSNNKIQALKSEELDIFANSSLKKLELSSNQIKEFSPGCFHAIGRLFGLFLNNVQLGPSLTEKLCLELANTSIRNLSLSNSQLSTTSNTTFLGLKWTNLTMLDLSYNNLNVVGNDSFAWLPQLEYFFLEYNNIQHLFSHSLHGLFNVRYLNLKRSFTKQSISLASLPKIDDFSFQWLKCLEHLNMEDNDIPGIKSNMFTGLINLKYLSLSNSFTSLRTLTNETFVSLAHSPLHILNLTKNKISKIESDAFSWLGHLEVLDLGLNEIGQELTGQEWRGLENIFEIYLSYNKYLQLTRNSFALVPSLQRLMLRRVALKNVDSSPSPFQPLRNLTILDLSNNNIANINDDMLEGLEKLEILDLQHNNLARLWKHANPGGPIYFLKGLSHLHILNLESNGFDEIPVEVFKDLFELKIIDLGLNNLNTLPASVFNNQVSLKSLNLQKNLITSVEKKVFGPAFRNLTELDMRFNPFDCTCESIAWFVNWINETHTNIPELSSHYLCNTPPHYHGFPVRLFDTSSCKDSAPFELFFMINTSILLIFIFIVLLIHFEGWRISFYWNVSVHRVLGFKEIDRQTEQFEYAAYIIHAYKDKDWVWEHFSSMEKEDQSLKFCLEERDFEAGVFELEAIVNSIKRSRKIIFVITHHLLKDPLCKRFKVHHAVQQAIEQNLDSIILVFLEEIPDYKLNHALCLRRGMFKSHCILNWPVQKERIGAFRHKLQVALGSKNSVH
Toll-like receptor 5 (Homo sapiens), sequence (O60602 whole entry): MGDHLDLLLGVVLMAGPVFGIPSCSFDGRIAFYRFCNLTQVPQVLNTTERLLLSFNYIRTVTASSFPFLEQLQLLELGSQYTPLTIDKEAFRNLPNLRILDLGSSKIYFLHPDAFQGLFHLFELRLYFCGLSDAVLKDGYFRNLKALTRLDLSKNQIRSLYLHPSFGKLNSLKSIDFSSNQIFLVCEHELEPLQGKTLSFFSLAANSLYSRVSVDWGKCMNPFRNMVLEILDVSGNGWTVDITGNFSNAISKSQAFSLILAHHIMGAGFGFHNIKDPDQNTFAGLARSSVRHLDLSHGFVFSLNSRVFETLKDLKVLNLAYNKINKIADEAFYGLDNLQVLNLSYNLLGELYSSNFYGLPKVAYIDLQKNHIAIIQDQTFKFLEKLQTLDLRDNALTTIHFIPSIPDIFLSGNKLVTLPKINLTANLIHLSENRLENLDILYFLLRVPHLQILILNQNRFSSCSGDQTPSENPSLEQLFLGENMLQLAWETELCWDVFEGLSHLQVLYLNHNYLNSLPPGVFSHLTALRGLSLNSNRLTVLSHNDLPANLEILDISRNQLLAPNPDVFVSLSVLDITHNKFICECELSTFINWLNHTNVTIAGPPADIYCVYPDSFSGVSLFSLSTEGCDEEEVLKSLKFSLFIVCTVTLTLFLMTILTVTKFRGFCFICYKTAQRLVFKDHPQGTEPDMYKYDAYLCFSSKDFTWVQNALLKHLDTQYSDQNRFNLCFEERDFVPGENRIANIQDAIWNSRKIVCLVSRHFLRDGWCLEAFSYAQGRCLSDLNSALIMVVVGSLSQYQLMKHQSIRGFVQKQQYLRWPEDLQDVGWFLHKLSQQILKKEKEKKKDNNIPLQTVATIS

Activity [1]	Activity [2]	inhibition [3]	inhibition [4]	Activity [5]	Activity [6]	Activity [7]	Activity [8]	Activity [9]	Activity [10]	Activity [11]	Activity [12]	Activity [13]	Structure (SMILES)	Activity (HEK293)
Active	Active	Active	Active	Active	Active	Active							CCCCc1nc2c(N)nc3ccccc3c2n1Cc1ccc(CN)cc1	Non-Toxic
							inactive	inactive	inactive	inactive	inactive	inactive	CCCCNc1nc(N)nc(C)c1Cc1ccccc1	

From ChEMBL document CHEMBL4007404, “Identification of High-Potency Human TLR8 and Dual TLR7/TLR8 Agonists in Pyrimidine-2,4-diamines” (J Med Chem, 2017)
